The EternaBench riboswitch data

Tested on: MS2 coat protein
Test: apparent Kd, MS2 coat protein; higher = weaker binding; RNA-MaP array; FMN 200 µM where present
Outline: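 Two titrations, one without ligand and one with constant ligand, were run with SNAP-549-labelled MS2 coat protein from 0.7 or 1.5 nM, doubling to 3 µM. The targets were designs transcribed by stalled E. coli RNA polymerase on Illumina sequencing-chip clusters, in 100 mM Tris-HCl pH 7.5, 80 mM KCl, 4 mM MgCl2, BSA, DTT, yeast tRNA and Tween-20. The apparent Kd is the median of filtered per-cluster binding-curve fits, with green signal normalised to red-channel RNA signal and control-cluster median Fmax.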

[1] = designed as: ON switch for flavin mononucleotide, no ligand
[2] = ligand present: flavin mononucleotide, designed as: ON switch for flavin mononucleotide
[3] = designed as: OFF switch for flavin mononucleotide, no ligand
[4] = ligand present: flavin mononucleotide, designed as: OFF switch for flavin mononucleotide

Row | Sequence | apparent Kd [1] | apparent Kd [2] | apparent Kd [3] | apparent Kd [4]
1 | GGACGACACAUUAACAUGAGGAUCACCCAUGUCUCUUGACAUGAGGAUAUGGAUCCUAAUUGGAUCCAGAAGGCAUGGUCGUCC | 1.13 µM | 0.0935 µM | – | –
2 | CCAUAAAAGAUCCAAAAUUACAACAUGAGGAUCACCCAUGUGCAGGAUAUCGUGCCAGUGAAGUACGAGAAGGGCAGACACUGC | – | – | 0.45 µM | 0.487 µM
3 | AGCUGUGGCCGAGGAUAUCACGAACCAUGGAAAACCAUGGAAAUUCUACAUGAGGAUCACCCAUGUGAGAAGGCGGUCUCAGCA | – | – | 0.0181 µM | 0.0172 µM
4 | GGUGUCAUCGAGAAGGCCUCAACAUGAGGAUCACCCAUGUUGUAAUAUGGGAGGAUAUCGAUGAUACAGCUACGUUUCGUAGCA | 0.0185 µM | 0.0061 µM | – | –
5 | AUAAUGAGAGGAUAUACAUGAGGAUCACCCAUGUUAUUAUCACGGCGAGCUCCAUUACGUAGAAGGCUCAUUUA | – | – | 0.0165 µM | 0.0447 µM
6 | CAGUGCAUUGAGAAGGGACACCGGGAUCCCAACUUCUCUCAUAACGGACAUGAGGAUCACCCAUGUCAGGAUAUCAACGUUUAG | – | – | 0.0231 µM | 0.0167 µM
7 | GUUAAGGUAGGAUAUACGAUAAUAUAGGGUAGAGAUAUAACACAUGAGGAUCACCCAUGUAGAAGGACCAAUUG | – | – | 0.0253 µM | 0.0752 µM
8 | ACAAAUGGAGGAUAUACAUGAGGAUCACCCAUGUUUAUCCUACAUAUGUGAUAAUCAUGUAGAAGGCCAUAUGA | – | – | 0.0165 µM | 0.0125 µM
9 | UGGAGAAAUCAAGGAUAUGCUACCGUUUCGGUAGCAGAAGGUGAUCACAUGAGGAUCACCCAUGUAUGCAUGCGUGAGCGUGCU | 0.0464 µM | 0.289 µM | – | –
10 | AGUCCGGAACAGAAGGACAUGAGGAUCACCCAUGUAGGAUAUGUUGUGCGGCGUUAGGGAGGUGCCUGCGUGUGGGCGGAUCUC | 0.0141 µM | 0.00656 µM | – | –
11 | AGUUAGAUAGCGAUAUGAUCGAGAGAUCAUGUCGCUAAGUUUAGAAGGACAUGAGGAUCACCCAUGUAGGAUAUGGGAGUAGAA | 0.149 µM | 0.0539 µM | – | –
12 | GUGCCUUAUGAGAAGGCGAUCAUGAAACAUGAUCGAGGAUAUCAUGUAAACAUGAGGAUCACCCAUGUAUGGGUAUUAUGGUAC | 0.547 µM | 0.0555 µM | – | –
13 | UUUUACGGAGGAUAUACAUUUUUUUUAUUAUCCUCAUUAUUACAUGAGGAUCACCCAUGUAGAAGGCCGAUUUU | – | – | 0.0426 µM | 0.173 µM
14 | CUUUAUCACUAUACAUGAGGAUCACCCAUGUUAUCAUCAUGAGAGGAUAUCGUAUUUGGAUUUUUCGAGAAGGCUCUAUUGUAU | 0.152 µM | 0.0539 µM | – | –
15 | AUAAAGCGAGGAUAUCGCGCGGAGUACAUGAGGAUCACCCAUGUGGUCCGCAGUCCUGCGCGAGAAGGCGCAUUCC | – | – | 0.138 µM | 0.0542 µM
16 | UUUUUUAAGUAAGGAUAUCGGUCUUAGUUAGGUCGAGAAGGUACAUGAGGAUCACCCAUGUUGUUUUUUUUUUCUUUUUUUUUU | – | – | 0.00951 µM | 0.0141 µM
17 | GGUGCGUAUGUGAGGAUAUGCUGGUCCUUGGAUCAGCAGAAGGCACAUGAGGAUCACCCAUGUGGUGUCGUACC | – | – | 0.357 µM | 0.0235 µM
18 | CCCUCGGCGUGUAGAUACAUACAUGAGGAUCACCCAUGUGAGAAGGAUAUGCACGCGUGCUGCCGGCAGAAGGUCUAGAUGGUG | – | – | 0.0254 µM | 0.0298 µM
19 | GGACGUCAGAUUAACAUGAGGAUCACCCAUGUCUUUUGACAUGAGGAUAUGGAUCCUAAUUGGAUCCAGAAGGCAUGGACGUCC | 1.12 µM | 0.0949 µM | – | –
20 | AUCAGCUCGUCAGGAUAUACGUCACUGCGUCAGCAGUGUGGUAAGAUCACAUGAGGAUCACCCAUGUAGAAGGGACGAGCUAAU | – | – | 0.0137 µM | 0.334 µM
21 | AAUAACAGAGGAUAUACUGUUUUAUGUGUUUGUUGUUUUGAACAUGAGGAUCACCCAUGUAGAAGGCUGAAUGA | – | – | 0.0281 µM | 0.0259 µM
22 | UUUUUUAUGUAAGGAUAUCGAUUAUAUACACAUCCUACAUGAGGAUCACCCAUGUUUUAAUUUAUCGAGAAGGUACAUUGUCUG | 0.0341 µM | 0.0365 µM | – | –
23 | AAAGAAAGGUCAGGAUAUCCGUUAGUCGCGCAAGGAGAAGGGACCUCAUGGGUGCUGACACAUGAGGAUCACCCAUGUAAAAUA | – | – | 0.0655 µM | 0.0231 µM
24 | AAUCGGGAGCAGAAGGCAUGUCAUAAGACAUGAGGAUCACCCAUGUAGUUAAGGCGAAAGCCGCAUGAGGAUAUGCUCCCGUAA | 0.0713 µM | 0.00627 µM | – | –
25 | AAUGAGCUAGGAUAUACAUGAGGAUCACCCAUGUAAAAUAGGUCAUGGAGGAACCACUGUAGAAGGAGCAGGGC | – | – | 0.0454 µM | 0.0721 µM
26 | UUCGAAUUGUAGGAUAUUUUGCCCGAUUGGGCGGGAGAAGGGCAGACAUGAGGAUCACCCAUGUGUCAGGCAGU | – | – | 0.0408 µM | 0.0405 µM
27 | GCCAGGAUGUGAGGAUAUGCUGAGGAUAACUCAGCAGAAGGCACAUGAGGAUCACCCAUGUAAACUUAUAAUAAAUACCCUGGC | – | – | 0.013 µM | 0.0284 µM
28 | UUGUUAGGGAGAGGAUAUUGACAUGAGGAUCACCCAUGUAUUUGGGAGUGUUUACUGAAUUCUCACGAGAAGGCUUACAAAUUU | – | – | 0.584 µM | 0.534 µM

Row | Sequence | apparent Kd [1] | apparent Kd [2] | apparent Kd [3] | apparent Kd [4]
29 | AAAAAAUAAGGAUAUACAUUUCGGGAAAUUUUUACAAAAAAACAUGAGGAUCACCCAUGUAGAAGGUAUAAAAA | – | – | 0.0232 µM | 0.0201 µM
30 | UGGUACUAGGGAGGAUAUGGGAAGAUACAUGAGGAUCACCCAUGUUUAAGAAUGCCGAGAAGCAACUAGAAGGCCCUAGUACCU | 0.332 µM | 0.0195 µM | – | –
31 | UUAAUGUGAGGAUAUCAGGUGUGCUAGCGUACUGGUACAUCUGAGAAGGCACAUGAGGAUCACCCAUGUUCUUC | – | – | 0.037 µM | 0.135 µM
32 | UUCGUGUGACAGAAGGGUCUUUCGGGCUGGGAGGCAGGAUAUGUGACAUGAGGAUCACCCAUGUUGGUAUCGUCUGUGUGUACG | – | – | 0.00615 µM | 0.0128 µM
33 | AAUAGACAUGAGGAUCACCCAUGUGUAUAUGGGAGAGGAUAUACGGGACACAAGGGCGGAGUAGAAGGCUCGAGAC | 0.149 µM | 0.146 µM | – | –
34 | UGAGAUCGGGCAGGAUAUCGACAUGAGGAUCACCCAUGUGGGUUAUACUUCCCGCAUGGCUGUGGCGAGAAGGGCCCGGACCAU | – | – | 0.395 µM | 0.0831 µM
35 | AACCGGGAGAAGCAGGAUAUUGCCUCUUCAACAUGAGGAUCACCCAUGUAAGUAAAUUGACGAUACAAGAAGGGCUGCUCCUUAC | 0.118 µM | 0.0381 µM | – | –
36 | AUGGAACAUGAGGAUCACCCAUGUGAGGAUAUCGUCGGCGCGCUUGAAACGAGCUGCCCGAGAAGGCACAGUGG | – | – | 0.16 µM | 0.238 µM
37 | CCUCCCUGAGGAUAUCCACCCUCAUACAUGAGGAUCACCCAUGUUCAUCCCUGGGUACCCGGAGAAGGCAGAUUUC | – | – | 0.154 µM | 0.165 µM
38 | UCCUCACAUGAGGAUCACCCAUGUCAGGAUAUCUGCGAGCAAUGGCCAAGGCCACUCAGGAGAAGGGACGUCAA | – | – | 0.0163 µM | 0.0223 µM
39 | GCCAUCGCAUGAGGAUAUGGCACCGUUUCGGUGCCAGAAGGCAUGUCUCUUGACAUGAGGAUCACCCAUGUAGUUAAGAUGGCA | 0.779 µM | 0.052 µM | – | –
40 | GGGAGACAUGAGGAUCACCCAUGUGAAAACGUGUGAGGAUAUGAAUGGAAACCAUACUGUUCAGAAGGCACUUGUC | 0.0897 µM | 0.0366 µM | – | –
41 | CUUCUUGGGCAAGGAUAUCCUGUGCGGUUCCGGCUCGUGUCUGUCACAUGAGGAUCACCCAUGUGGGAGAAGGUGCCUGCGGUC | – | – | 0.00615 µM | 0.00679 µM
42 | GCCAACUUAUGAGGAUAUGGCACCUUAUUGGUGCCAGAAGGCAUGUCUCUUGACAUGAGGAUCACCCAUGUAUUAUAGUUGGCA | 0.421 µM | 0.158 µM | – | –
43 | UUGUUAUAUGUAGGAUAUGCAUAUUAUUAUUAUGCAGAAGGACAUGAGGAUCACCCAUGUAUAUUAUUGUUAUAUGUUAUAUAU | – | – | 0.023 µM | 0.0254 µM
44 | GCAACGCCUGACAUGAGGAUCACCCAUGUUAGAUUGUUAUGUCAGGAUAUUGUCUCGAAACGAGACGAGAAGGGAUAUGUUGCU | 1.11 µM | 0.039 µM | – | –
45 | CGGCAAGUCGUAGGAUAUGGUGAUGUACAUGAGGAUCACCCAUGUCCGUCUUCUCUCACAAGAUGCCAGAAGGGCGACUUCCGG | 0.829 µM | 0.34 µM | – | –
46 | AAGUAUGGAGGAUAUACAUGGAUAUACAUUCAUGUGGACCUACAUGAGGAUCACCCAUGUAGAAGGCCAUAAUA | – | – | 0.0307 µM | 0.0166 µM
47 | AUGUUACAUGAGGAUCACCCAUGUCAGGAUAUCUAUCAUAGCAUAGAAAUAUGCGGGUAGAGAAGGGACUAUCC | – | – | 0.0154 µM | 0.0138 µM
48 | GUUGGGUGUCAUGUCGCACAUGAGGAUCACCCAUGUAGGAGGUAGGAUAUCCACGAGAAACAAGCGGAGAAGGGCCAUUAGCGU | – | – | 0.0279 µM | 0.0313 µM
49 | AAGCCACAUGAGGAUCACCCAUGUCAGGAUAUCUCGAAAAGCAUAGAAAUAUGCGAAGAGAGAAGGGACUACUC | – | – | 0.0431 µM | 0.0677 µM
50 | AAGUCUGUACGAGGAUAUCAGUUGUAUCUAAAUUCAACAUGAGGAUCACCCAUGUUGCAAUAGGGUGAGAAGGCGUGUGGGCAA | 0.0701 µM | 0.0216 µM | – | –
51 | GUAUGUAACAAGGAUAUGCCCUCGAUACGAUUUGCAGAAGGUGUUACAUGAGGAUCACCCAUGUGGCCUUGCAU | – | – | 0.0194 µM | 0.0749 µM
52 | GUAACUCAUGUAGGAUAUGCAUGGCGAAGCUACGCAGAAGGACAUGAGGAUCACCCAUGUUCUAGCGUCUGGAUACAGAUGCAA | – | – | 0.0857 µM | 0.327 µM
53 | CCCAUCGCAUGAGGAUAUGGUCAGGUUUCCUGACCAGAAGGCAUGUCAUAAGACAUGAGGAUCACCCAUGUAGUUAAGAUGGGA | 0.672 µM | 0.0475 µM | – | –
54 | UUUUAACAUGAGGAUCACCCAUGUGAGGAUAUCGAAAUUUAUAUUAAUAUUUAUAUUUCGAGAAGGCACAUUUU | – | – | 0.204 µM | 0.191 µM
55 | AUCAGCUCGUCAGGAUAUACGUCACUGCGUAAGCAGUGUGGUAAGAUCACAUGAGGAUCACCCAUGUAGAAGGGACGAGCUGAU | – | – | 0.0129 µM | 0.288 µM
